This is a sample that favours compounds with a hit; in the whole collection about 3.6% have one here.
Measles CPE = protection of cells from measles virus; Measles virus-infected cells, CPE protection, absorbance; protection (pct of control), % at 4 µM; 140,000 compounds, 1.5% hits; AID 841; in the data active means protection mostly above about 24%, no sharp cut-off; inactive means mostly below about 26%
RAM inhibit = blocks the yeast RAM network; 190,000 compounds, 1.8% hits; AID 868; S. cerevisiae dse1pr::URA3 reporter, 5-FOA growth OD615, 2 d; analog-sensitive cbk1-as2 kinase mutant strain; inhibition, % at 50 µM;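 active means inhibition above a set limit, 3 SD over mean compound inhibition, cut at about 8.4% in these data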;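 further: 0% = DMSO-only wells with no growth and 100% = 10 µM 1-NA-PP1 full growth; inhibition rescues growth on 5-FOA so higher OD means more RAM inhibition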
Yeast life ext = yeast lifespan extension | S. cerevisiae growth with nicotinamide, OD615; deaD strain in restrictive glucose medium | inhibition of the nicotinamide effect, % at 10 µM | 130,000 compounds, 0.68% hits | AID 775;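 active means inhibition above a set limit, placed 3 SD over the median of all compounds, cut at about 26% in these data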;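 further: 0% = nicotinamide-treated wells and 100% = cells grown without nicotinamide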
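Buffer or medium: CSMM-D glucose medium, restrictive; test system: modified budding yeast, DeaD strain; compound: single dose 10 µM compound, 0.25% DMSO; schedule: culture preincubation 4 h, compound exposure 48 h, both 30 °C; detection: optical density (absorbance) at 615 nm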
Yeast growth inh = reduces growth of yeast BB579 in restrictive medium; S. cerevisiae BB579 growth, OD615, 48 h; inhibition, % at 10 µM; 140,000 compounds, 0.51% hits; AID 804;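 active means inhibition above a set limit, 3 SD over the mean compound inhibition, cut at about 44% in these data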
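System: DeaD yeast strain BB579; buffer or medium: CSMM-D dextrose restrictive medium; technique: OD at 615 nm; schedule: 4 h cell preincubation, 48 h compound exposure, 30 °C humidified; doses: single 10 µM dose; controls: amphotericin B 10 µg/mL, positive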
* = called active by the depositor; x = no result shown.

SMILES	Measles CPE	RAM inhibit	Yeast life ext	Yeast growth inh
CC1(C)CC(=O)C2=C(C1)OC1=C(C(=O)CC(C)(C)C1)C2c1ccc(O)cc1O	1	2	42*	5
Cc1ccc(-c2nc(NCc3ccco3)c3ccccc3n2)cc1	25	0	-9	-17
O=C(NC(Cc1c[nH]c2ccccc12)C(=O)Nc1ccc(OC(F)(F)F)cc1)c1cccs1 (configuration not stated)	52*	7	10	4
COC(=O)c1ccc(/C(O)=C(\C#N)c2nc3ccccc3s2)cc1	1	0	31*	-4
O=C(Nc1ncc(S(=O)(=O)c2ccc([N+](=O)[O-])cc2)s1)c1ccc2ccccc2c1	19	8	-2	-40
COc1ccc(/C=C2\CCCC(C(=O)C(F)(F)F)=C2O)cc1	8	10.0*	-8	-48
CC1=C/C(=N\OS(=O)(=O)c2ccccc2)C(C(C)C)=CC1=O	5	0	-12	100*
CO/N=C/c1ccc(Sc2ccccc2)c([N+](=O)[O-])c1	5	1	-10	-28
CCC1=NN(C(=O)CCc2ccc3c(c2)OCO3)C(O)(C(F)(F)F)C1 (configuration not stated)	x	0	x	x
COc1cccc(NC(=O)c2ccc3c(c2)N(CC(=O)N2CCCCC2)C(=O)C(C)(C)O3)c1	2	8.8*	-26	-3
COC(=O)c1ccccc1NC(=O)c1ccc(COc2cccc3ccccc23)o1	13	6	-5	-42
COc1cc(OC)c(-c2nc3c[n+](CC(=O)c4ccccc4)ccc3n2C)cc1OC	38*	2	-1	-5
Cc1ccc(NC(=S)NNC(=O)c2nn(C)c(C)c2Cl)cc1	102*	6	-3	-14
C/C(=N\Nc1ccc([N+](=O)[O-])cc1)c1ccc(N)cc1	x	-2	-10	97*
O=C(NCc1cccnc1)NC1CC(=O)N(c2ccc3c(c2)OCCO3)C1 (configuration not stated)	x	3	x	x
Cc1ccsc1C(=O)OCC(=O)N1CCc2ccccc2C1	x	0	x	x
C=CCn1c(SCC(=O)NC2CCCc3ccccc32)nnc1-c1ccncc1 (configuration not stated)	13	1	0	-10
Cc1ccc2occ(C(c3nnnn3Cc3ccccc3)N3CCOCC3)c(=O)c2c1 (configuration not stated)	4	2	26*	-42
CCOC(=O)C1=C(O)/C(=C/c2ccc(OCC(=O)O)c(OCC)c2)SC1=Nc1ccc(OC)cc1	6	9.4*	6	-34
O=C(NCc1cccnc1)c1ccc(COc2ccccc2Cl)cc1	x	-2	x	x
COc1ccccc1C(=O)NCc1ccccc1	11	0	x	-18
O=C1NN=C(c2ccc(Br)cc2)CC1c1ccc(Cl)cc1 (configuration not stated)	x	0	x	x
COc1ccc(Cl)cc1S(=O)(=O)N1CCN(C(=O)c2ccco2)CC1	37	2	-4	-17
Cc1nn(-c2ccccc2)c(Cl)c1/C=C1\C(=O)N(C)C(=S)N1C	x	2	x	x
O=C(NCc1ccccc1)c1cccc(COc2cc(Cl)ccc2Cl)c1	44*	8	6	-46
SMILES	Measles CPE	RAM inhibit	Yeast life ext	Yeast growth inh
O=C(CCC(NC(=O)OCc1ccccc1)C(=O)OCC(=O)N1CCCCC1)OCC(=O)N1CCCCC1 (configuration not stated)	16	1	-10	-63
CCS(=O)(=O)n1nc(-c2ccc(Cl)cc2)nc1SCc1ccccc1	1	-2	x	75*
Cc1nn(C2CCS(=O)(=O)C2)c(Cl)c1/C=C/C(=O)OCC(=O)c1c[nH]c2ccccc12 (configuration not stated)	4	4	-2	-10
CCOC(=O)c1c(C)[nH]c(C)c1C(=O)CSc1nc2ccccc2c(=O)n1-c1ccccc1C	2	9.7*	5	9
Nc1cc(=O)[nH]c(SCC(=O)Nc2ncc(C(F)(F)F)cc2Cl)n1	x	-1	x	x
CC(/C=C/c1ccc(N(C)C)cc1)=N\N=C(/N)SC1CC(=O)N(c2ccc(C(=O)O)cc2)C1=O (configuration not stated)	5	9.8*	3	-14
Cc1oncc1-c1csc(-c2ccccc2Cl)n1	x	9.5*	x	x
CCNC(=S)N/N=C/c1cccc(/C=N/NC(=S)NCC)c1	x	10.0*	x	x
O=C(c1cccc(N2C(=O)C3C4C=CC(C4)C3C2=O)c1)N1CCN(c2ccccc2)CC1 (configuration not stated)	x	1	x	x
CC(C)n1c(CSCc2ccc(Cl)cc2Cl)n[nH]c1=S	x	1	x	x
Cc1ccnc(NC(=O)CCC2COc3ccccc3O2)c1 (configuration not stated)	41*	1	-24	-44
Cc1ccc(-n2c(Cl)c(Cl)nc(Cl)c2=O)cc1	1	0	-9	100*
S=C(NC1CCCCC1)NC1CC2CCC(C1)N2Cc1ccccc1 (configuration not stated)	x	-2	x	x
CCNc1nc(NCC)nc(SCCOC(=O)Nc2ccc(Cl)cc2Cl)n1	2	10*	-3	-18
Cc1cc(CNC(=O)COc2ccc(F)cc2Cl)cc(C)c1O	x	10.0*	x	x
CC(C)=C(C#N)c1nc2ccccc2s1	9	1	-16	0
CN(C)S(=O)(=O)N1CCN(c2ccc([N+](=O)[O-])c(NC3CC3)c2)CC1	x	8.6*	x	x
CC(C)(C)c1cc[n+](/C(C(=S)Nc2ccccc2F)=C(/[O-])c2ccc3c(c2)OCCO3)cc1	x	2	x	x
O/N=C1/C2C3CC4C5C3C1C5C1(OCCO1)C42 (configuration not stated)	51*	2	-6	17
CCNc1nc(NCC)nc(SCCOC(=O)c2ccccc2)n1	6	1	x	-11
O=P(CO)(Cc1ccccc1)Cc1ccccc1	14	0	55*	-23
C=CCOc1ccc(/C(O)=C2\C(=O)C(=O)N(CCCOC)C2c2ccc(O)c(OC)c2)cc1 (configuration not stated)	2	6	-24	-14
Cc1cccc(C)c1NC(=O)C(c1ccc([N+](=O)[O-])cc1)N(C)C(=O)c1ccccn1 (configuration not stated)	13	2	-1	-20
O=C(O)CSc1nc(-c2ccccc2)nc2c1oc1ccccc12	x	9.8*	-9	-33
Cn1c(=O)c2c(nc(Br)n2CC(=O)c2cccs2)n(C)c1=O	1	1	36*	-82
CCOC(=O)c1cc(C(=O)c2cccs2)n2ccc(C(C)=O)cc12	3	8.5*	-8	-40
Cc1nc2ccccc2c(=O)n1NC(=O)Cc1ccc([N+](=O)[O-])cc1	x	1	x	x
Cc1ccn2c(/C=N/OCc3ccc(F)cc3)c(-c3ccc(Cl)cc3)nc2c1	8	9.7*	-3	-19
O=C(/C=C/c1ccccc1)CC(O)(c1ccccc1)C(F)(F)F (configuration not stated)	5	3	35*	-27
CCOc1ccc(NC(=O)Nc2ccc3c(c2)N(C)C(=O)CS3)cc1	41*	11*	-5	-40
